Results reported in ChEMBL document CHEMBL4138312 (J Med Chem, 2018).

Key:
Homo sapiens = species on record: Homo sapiens; test: Selectivity ratio of IC50 for recombinant human JAK2 (831 to 1132 residues) expressed in insect cell to IC50 for cytoplasmic recombinant human GST-tagged JAK1 (886 to 1154 residues) expressed in baculovirus
Method in brief: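 Biochemical IC50s measured against JAK1 and JAK2 at 5 mM ATP. Each IC50 is the geometric mean of at least two independent experiments. The ratio is the JAK2 IC50 divided by the JAK1 IC50.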

[1] = target: Tyrosine-protein kinase JAK2 (Homo sapiens, UniProt O60674); test: Inhibition of recombinant human JAK2 (831 to 1132 residues) expressed in insect cells using 5FAM-GEEPLYWSFPAKKK-NH2 as substrate after 10 mins by caliper assay
Sequence of Tyrosine-protein kinase JAK2 (O60674 whole entry, the tested form may be a part): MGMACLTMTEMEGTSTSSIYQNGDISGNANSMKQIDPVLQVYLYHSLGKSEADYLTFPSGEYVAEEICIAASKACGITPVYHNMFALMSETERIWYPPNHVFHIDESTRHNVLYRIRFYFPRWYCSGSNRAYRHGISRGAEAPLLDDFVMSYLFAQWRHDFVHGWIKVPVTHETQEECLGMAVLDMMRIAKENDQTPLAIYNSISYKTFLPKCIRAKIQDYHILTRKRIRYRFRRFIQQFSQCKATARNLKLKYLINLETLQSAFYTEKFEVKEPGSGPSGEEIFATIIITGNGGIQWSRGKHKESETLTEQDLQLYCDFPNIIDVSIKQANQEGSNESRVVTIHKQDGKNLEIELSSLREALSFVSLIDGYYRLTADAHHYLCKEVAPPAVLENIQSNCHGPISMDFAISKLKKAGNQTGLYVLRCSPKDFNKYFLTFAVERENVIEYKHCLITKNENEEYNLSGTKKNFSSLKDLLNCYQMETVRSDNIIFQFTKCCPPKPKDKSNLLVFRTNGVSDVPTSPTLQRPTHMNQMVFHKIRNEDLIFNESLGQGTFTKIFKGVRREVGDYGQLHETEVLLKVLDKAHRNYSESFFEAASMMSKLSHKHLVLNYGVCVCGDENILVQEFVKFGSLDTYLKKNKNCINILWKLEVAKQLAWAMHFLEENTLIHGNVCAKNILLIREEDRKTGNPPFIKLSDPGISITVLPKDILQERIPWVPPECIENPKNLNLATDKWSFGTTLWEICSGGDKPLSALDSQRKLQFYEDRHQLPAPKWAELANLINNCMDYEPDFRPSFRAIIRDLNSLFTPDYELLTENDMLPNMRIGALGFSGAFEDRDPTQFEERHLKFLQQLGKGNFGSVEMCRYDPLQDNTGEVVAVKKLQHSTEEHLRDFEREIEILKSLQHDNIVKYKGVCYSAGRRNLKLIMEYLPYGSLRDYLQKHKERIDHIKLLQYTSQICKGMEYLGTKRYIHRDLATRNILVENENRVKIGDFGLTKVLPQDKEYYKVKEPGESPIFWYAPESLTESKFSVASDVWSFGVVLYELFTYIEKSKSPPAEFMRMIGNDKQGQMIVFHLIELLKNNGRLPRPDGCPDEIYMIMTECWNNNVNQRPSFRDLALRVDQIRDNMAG
Method in brief: (§1)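 Biochemical kinase inhibition IC50 measured at 5 mM ATP. Values are the geometric mean of at least two independent experiments.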

[2] = target: T1, Tyrosine-protein kinase JAK1 (Homo sapiens, UniProt P23458); test: Inhibition of cytoplasmic recombinant human GST-tagged JAK1 (886 to 1154 residues) expressed in insect cells using FITC-C6-KKHTDDGYMPMSPGVA-NH as substrate after 10 mins by caliper assay; method in brief: as §1
T1 sequence (P23458 whole entry, the tested form may be a part): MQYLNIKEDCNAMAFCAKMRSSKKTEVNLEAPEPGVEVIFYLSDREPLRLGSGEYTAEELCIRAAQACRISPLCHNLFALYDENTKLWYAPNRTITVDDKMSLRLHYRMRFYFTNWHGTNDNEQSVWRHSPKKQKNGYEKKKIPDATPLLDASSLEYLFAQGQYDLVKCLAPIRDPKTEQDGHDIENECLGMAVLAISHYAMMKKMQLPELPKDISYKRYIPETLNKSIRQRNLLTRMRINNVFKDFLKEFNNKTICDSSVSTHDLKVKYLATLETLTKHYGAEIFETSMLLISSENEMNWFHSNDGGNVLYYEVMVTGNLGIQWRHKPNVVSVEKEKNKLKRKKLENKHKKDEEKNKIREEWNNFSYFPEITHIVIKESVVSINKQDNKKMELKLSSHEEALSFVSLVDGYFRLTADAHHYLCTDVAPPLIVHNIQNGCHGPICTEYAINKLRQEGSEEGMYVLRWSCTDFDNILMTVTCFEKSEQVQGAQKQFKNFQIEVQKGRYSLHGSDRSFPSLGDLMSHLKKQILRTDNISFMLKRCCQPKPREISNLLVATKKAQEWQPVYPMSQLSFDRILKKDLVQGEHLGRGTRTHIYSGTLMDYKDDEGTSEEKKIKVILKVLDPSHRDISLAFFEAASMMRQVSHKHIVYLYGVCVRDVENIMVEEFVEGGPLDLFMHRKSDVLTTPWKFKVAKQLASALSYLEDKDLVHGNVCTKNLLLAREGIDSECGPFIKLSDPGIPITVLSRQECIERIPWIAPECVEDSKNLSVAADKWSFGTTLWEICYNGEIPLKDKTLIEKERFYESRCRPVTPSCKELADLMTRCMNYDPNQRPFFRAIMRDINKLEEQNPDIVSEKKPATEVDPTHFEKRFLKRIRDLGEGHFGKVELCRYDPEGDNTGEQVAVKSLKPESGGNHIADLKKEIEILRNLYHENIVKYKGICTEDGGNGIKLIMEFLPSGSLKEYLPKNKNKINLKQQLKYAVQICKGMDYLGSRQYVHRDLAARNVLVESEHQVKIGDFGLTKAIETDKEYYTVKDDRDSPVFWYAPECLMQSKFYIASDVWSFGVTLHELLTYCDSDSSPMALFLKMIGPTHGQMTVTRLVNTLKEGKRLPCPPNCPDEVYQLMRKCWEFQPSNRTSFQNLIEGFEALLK

[3] = target: T1, Tyrosine-protein kinase JAK1; test: Inhibition of JAK1 in human NCI-H1975 cells assessed as reduction in STAT3 phosphorylation after 1 hr by ELISA; format: cell-based
Method in brief: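 Cellular mode-of-action assay in NCI-H1975 cells, read as inhibition of STAT3 phosphorylation. EC50 was derived.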

[4] = Intrinsic clearance in human liver microsomes; format: ADME, microsome; details: read-out: CLH
[5] = Octanol-water partition coefficient, log D of the compound in sodium phosphate buffer at pH 7.4 after 5 hrs by shake-flask assay; format: physicochemical
[6] = target: T2, Tyrosine-protein kinase JAK3 (Homo sapiens, UniProt P52333); test: Inhibition of recombinant human JAK3 (781 to 1124 residues) expressed in insect cells using 5FAM-GEEPLYWSFPAKKK-NH2 as substrate after 10 mins by caliper assay; method in brief: as §1
T2 sequence (P52333 whole entry): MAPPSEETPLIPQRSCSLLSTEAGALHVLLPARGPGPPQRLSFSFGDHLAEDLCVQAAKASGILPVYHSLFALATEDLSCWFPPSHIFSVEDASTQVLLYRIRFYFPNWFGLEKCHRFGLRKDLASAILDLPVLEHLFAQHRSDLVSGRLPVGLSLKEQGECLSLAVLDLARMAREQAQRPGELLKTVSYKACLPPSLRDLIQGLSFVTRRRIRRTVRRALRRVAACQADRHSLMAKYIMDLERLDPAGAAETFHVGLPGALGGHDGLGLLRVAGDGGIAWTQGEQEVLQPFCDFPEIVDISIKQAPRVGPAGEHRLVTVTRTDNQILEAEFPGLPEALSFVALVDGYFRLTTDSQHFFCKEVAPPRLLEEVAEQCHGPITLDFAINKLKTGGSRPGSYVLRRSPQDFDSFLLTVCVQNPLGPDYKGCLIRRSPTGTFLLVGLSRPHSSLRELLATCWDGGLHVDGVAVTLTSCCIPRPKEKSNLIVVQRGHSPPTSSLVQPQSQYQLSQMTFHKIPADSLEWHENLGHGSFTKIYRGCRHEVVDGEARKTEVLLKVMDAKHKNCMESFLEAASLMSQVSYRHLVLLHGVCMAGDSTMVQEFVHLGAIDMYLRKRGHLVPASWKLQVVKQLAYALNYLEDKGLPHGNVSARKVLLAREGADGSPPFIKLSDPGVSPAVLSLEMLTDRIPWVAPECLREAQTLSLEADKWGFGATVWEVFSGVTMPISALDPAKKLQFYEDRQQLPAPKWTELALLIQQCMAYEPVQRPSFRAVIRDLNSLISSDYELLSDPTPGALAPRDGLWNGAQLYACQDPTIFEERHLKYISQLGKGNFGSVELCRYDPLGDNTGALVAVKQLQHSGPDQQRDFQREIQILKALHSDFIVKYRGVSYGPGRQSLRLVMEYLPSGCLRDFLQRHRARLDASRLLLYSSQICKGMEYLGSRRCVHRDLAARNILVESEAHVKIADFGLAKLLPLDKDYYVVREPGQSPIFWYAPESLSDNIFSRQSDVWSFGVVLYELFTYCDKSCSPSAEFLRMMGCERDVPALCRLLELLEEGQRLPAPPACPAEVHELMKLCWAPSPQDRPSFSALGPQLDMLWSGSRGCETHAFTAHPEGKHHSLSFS

[7] = target: Non-receptor tyrosine-protein kinase TYK2 (Homo sapiens, UniProt P29597); test: Inhibition of recombinant human N-terminal GST-tagged TYK2 (871 to 1187 residues) expressed in baculovirus expression system using 5FAM-GEEPLYWSFPAKKK-NH2 as substrate after 10 mins by caliper assay; method in brief: as §1
Sequence of Non-receptor tyrosine-protein kinase TYK2 (P29597 whole entry, the tested form may be a part): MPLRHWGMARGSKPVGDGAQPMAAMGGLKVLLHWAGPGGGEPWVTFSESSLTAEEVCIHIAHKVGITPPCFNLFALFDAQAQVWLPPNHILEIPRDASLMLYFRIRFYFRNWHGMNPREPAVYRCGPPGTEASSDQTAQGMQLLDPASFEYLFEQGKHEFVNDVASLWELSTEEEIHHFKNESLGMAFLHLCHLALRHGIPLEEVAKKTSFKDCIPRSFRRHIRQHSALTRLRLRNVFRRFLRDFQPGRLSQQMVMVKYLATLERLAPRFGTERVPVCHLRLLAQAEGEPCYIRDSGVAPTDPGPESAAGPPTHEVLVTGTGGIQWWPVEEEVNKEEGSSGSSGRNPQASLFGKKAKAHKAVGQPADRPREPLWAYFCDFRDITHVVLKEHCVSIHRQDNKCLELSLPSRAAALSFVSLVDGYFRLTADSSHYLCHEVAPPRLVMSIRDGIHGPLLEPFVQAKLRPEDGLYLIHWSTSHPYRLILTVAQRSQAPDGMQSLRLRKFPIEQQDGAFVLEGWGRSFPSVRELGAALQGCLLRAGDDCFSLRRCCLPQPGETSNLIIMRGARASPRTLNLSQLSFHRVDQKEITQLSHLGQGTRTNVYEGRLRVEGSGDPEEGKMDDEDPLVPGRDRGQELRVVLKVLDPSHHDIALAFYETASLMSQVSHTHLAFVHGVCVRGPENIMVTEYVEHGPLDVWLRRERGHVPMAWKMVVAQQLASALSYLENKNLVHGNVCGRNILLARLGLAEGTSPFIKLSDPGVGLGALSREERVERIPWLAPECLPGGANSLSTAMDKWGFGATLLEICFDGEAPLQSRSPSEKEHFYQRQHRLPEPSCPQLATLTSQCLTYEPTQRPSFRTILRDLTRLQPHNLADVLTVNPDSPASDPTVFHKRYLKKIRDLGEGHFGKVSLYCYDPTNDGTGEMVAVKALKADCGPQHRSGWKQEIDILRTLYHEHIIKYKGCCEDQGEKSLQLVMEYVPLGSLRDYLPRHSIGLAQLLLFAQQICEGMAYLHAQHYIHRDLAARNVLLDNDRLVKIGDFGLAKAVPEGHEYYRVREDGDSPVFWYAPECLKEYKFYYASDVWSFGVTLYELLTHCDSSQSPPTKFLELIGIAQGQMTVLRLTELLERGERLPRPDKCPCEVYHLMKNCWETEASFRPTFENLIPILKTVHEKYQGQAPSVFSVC

A549 = test: Antiproliferative activity against human A549 cells after 48 hrs by Alamar Blue based assay; format: functional; details: A549, 48 h
Method in brief: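 Antiproliferation assay in A549 cells, reported as GI50.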

Ratio IC50 (Homo sapiens)	IC50 [1] [nM]	IC50 [2] [nM]	EC50 [3] [nM]	microsomal CLint [4] [µL/min/mg]	logD at 5 h [5]	IC50 [6] [µM]	IC50 [7] [µM]	GI50 (A549) [nM]	Compound
> 309	929	< 3	99	59.5	1.74	> 30	–	–	Cc1cnc(Nc2cc(N3CCN(C)CC3)cc(S(C)(=O)=O)c2)nc1Nc1cccc(CO)c1
> 120	363	< 3	–	–	2.43	6.54	–	–	CN1CCN(c2cc(Nc3ncc(Br)c(Nc4cccc(CO)c4)n3)cc(S(C)(=O)=O)c2)CC1
32	417	13	–	–	–	> 30	–	–	Cc1cnc(Nc2cc(N3CCOCC3)cc(S(C)(=O)=O)c2)nc1Nc1cccc(CO)c1
< 0.75	< 3	4	–	–	–	0.371	–	–	Cc1cnc(Nc2cc(N3CCOCC3)cc(N3CCOCC3)c2)nc1Nc1cccc(CO)c1
–	376	16	37	–	–	18.1	–	–	Cc1cnc(Nc2cc(C(F)F)cc(N3C[C@@H]4C[C@H]3CN4C)c2)nc1Nc1cccc(CO)c1
–	1180	< 3	92	7.32	0.82	> 27.9	–	–	Cc1cnc(Nc2cc(N3C[C@@H]4C[C@H]3CN4C)cc(S(C)(=O)=O)c2)nc1Nc1cccc(CO)c1
–	817	6	> 3000	–	1.29	> 30	–	–	Cc1cnc(Nc2cc(N3CCN(CCO)CC3)cc(S(C)(=O)=O)c2)nc1Nc1cccc(CO)c1
–	> 30000	26	50	–	–	–	24.7	–	Cc1cnc(Nc2cc(N3C[C@@H]4C[C@H]3CN4C)cnc2F)nc1N[C@H](C)C(C)C
6.5	357	55	–	–	–	20.3	–	–	Cc1cnc(Nc2cccc(N3CCN(C)CC3)c2)nc1Nc1cccc(CO)c1
140	13900	3 to 100	–	–	1.75	> 30	–	–	CN1CCN(c2cc(Nc3nccc(Nc4cccc(CO)c4)n3)cc(S(C)(=O)=O)c2)CC1
–	> 30000	55	26	–	–	> 30	–	–	Cc1cnc(Nc2cc(N3C[C@@H]4C[C@H]3CN4C)cc(C(F)F)c2F)nc1Nc1cccc(CO)c1
–	> 30000	117	101	–	–	> 30	–	–	Cc1cnc(Nc2cc(N3C[C@@H]4C[C@H]3CN4C)ccc2F)nc1Nc1cccc(CO)c1
150	6410	42	–	–	1.84	> 30	–	–	CN1CCN(c2cc(Nc3ncc(F)c(Nc4cccc(CO)c4)n3)cc(S(C)(=O)=O)c2)CC1
–	347	10	> 3000	–	1.74	24.6	–	–	CC(=O)N1CCN(c2cc(Nc3ncc(C)c(Nc4cccc(CO)c4)n3)cc(S(C)(=O)=O)c2)CC1
–	996	5	325	–	1.24	> 30	–	–	Cc1cnc(Nc2cc(N3C[C@@H](C)N[C@@H](C)C3)cc(S(C)(=O)=O)c2)nc1Nc1cccc(CO)c1
> 240	722	< 3	–	–	2.16	12.6	–	–	CN1CCN(c2cc(Nc3ncc(Cl)c(Nc4cccc(CO)c4)n3)cc(S(C)(=O)=O)c2)CC1
–	> 30000	40	68	–	–	> 30	–	253	Cc1cnc(Nc2cc(N3C[C@@H]4C[C@H]3CN4C)cnc2F)nc1Nc1cccc(CO)c1
–	951	< 3	496	–	1.09	> 30	–	–	Cc1cnc(Nc2cc(N3CCNCC3)cc(S(C)(=O)=O)c2)nc1Nc1cccc(CO)c1
–	1030	12	189	–	1.9	> 30	–	–	COCCN1CCN(c2cc(Nc3ncc(C)c(Nc4cccc(CO)c4)n3)cc(S(C)(=O)=O)c2)CC1
–	> 30000	29	44	–	–	> 30	> 30	> 10000	CCC(CC)Nc1nc(Nc2cc(N3C[C@@H]4C[C@H]3CN4C)cnc2F)ncc1C
> 10	36	< 3	–	–	–	0.464	–	–	CN1CCN(c2cc(Nc3nccc(Nc4ccc(F)c(Cl)c4F)n3)cc(S(C)(=O)=O)c2)CC1
